Experiments:
Format in all cases: functional
[1] = test system: CCRF-CEM; assay: Growth inhibition of human CCRF-CEM cells assessed as cell growth at 0.01 uM incubated for 48 hrs by sulforhodamine B assay relative to control; conditions: read-out: Activity
How it was run: (§1)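 NCI Developmental Therapeutics Program NCI60 panel. Compounds that were active in the 10 µM one-dose screen went on to dose–response testing. Growth at each concentration is expressed relative to untreated control (100%). GI50 (concentration giving 50% of maximal inhibition of proliferation) and TGI (concentration giving total growth inhibition) were derived from the curves.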

[2] = test system: K562; assay: Growth inhibition of human K562 cells assessed as cell growth at 0.01 uM incubated for 48 hrs by sulforhodamine B assay relative to control; conditions: read-out: Activity
[3] = test system: NCI-H226; assay: Growth inhibition of human NCI-H226 cells assessed as cell growth at 0.01 uM incubated for 48 hrs by sulforhodamine B assay relative to control; conditions: read-out: Activity
[4] = test system: HCC 2998; assay: Growth inhibition of human HCC 2998 cells assessed as cell growth at 0.01 uM incubated for 48 hrs by sulforhodamine B assay relative to control; conditions: read-out: Activity; how it was run: as §1
[5] = test system: KM12; assay: Growth inhibition of human KM12 cells assessed as cell growth at 0.01 uM incubated for 48 hrs by sulforhodamine B assay relative to control; conditions: read-out: Activity
[6] = test system: MDA-MB-435; assay: Growth inhibition of human MDA-MB-435 cells assessed as cell growth at 0.01 uM incubated for 48 hrs by sulforhodamine B assay relative to control; conditions: read-out: Activity
[7] = test system: CAKI-1; assay: Growth inhibition of human CAKI-1 cells assessed as cell growth at 0.01 uM incubated for 48 hrs by sulforhodamine B assay relative to control; conditions: read-out: Activity; how it was run: as §1
[8] = test system: RXF 393; assay: Growth inhibition of human RXF 393 cells assessed as cell growth at 0.01 uM incubated for 48 hrs by sulforhodamine B assay relative to control; conditions: read-out: Activity
[9] = test system: SN12C; assay: Growth inhibition of human SN12C cells assessed as cell growth at 0.01 uM incubated for 48 hrs by sulforhodamine B assay relative to control; conditions: read-out: Activity
[10] = test system: UO-31; assay: Growth inhibition of human UO-31 cells assessed as cell growth at 0.01 uM incubated for 48 hrs by sulforhodamine B assay relative to control; conditions: read-out: Activity
[11] = test system: MDA-MB-468; assay: Growth inhibition of human MDA-MB-468 cells assessed as cell growth at 0.01 uM incubated for 48 hrs by sulforhodamine B assay relative to control; conditions: read-out: Activity
[12] = test system: SR; assay: Growth inhibition of human SR cells assessed as cell growth at 0.1 uM incubated for 48 hrs by sulforhodamine B assay relative to control; conditions: read-out: Activity
[13] = test system: HCC 2998; assay: Growth inhibition of human HCC 2998 cells assessed as cell growth at 0.1 uM incubated for 48 hrs by sulforhodamine B assay relative to control; conditions: read-out: Activity; how it was run: as §1
[14] = test system: HCT-15; assay: Growth inhibition of human HCT-15 cells assessed as cell growth at 0.1 uM incubated for 48 hrs by sulforhodamine B assay relative to control; conditions: read-out: Activity
[15] = test system: SK-MEL-2; assay: Growth inhibition of human SK-MEL-2 cells assessed as cell growth at 0.1 uM incubated for 48 hrs by sulforhodamine B assay relative to control; conditions: read-out: Activity
[16] = test system: SK-OV-3; assay: Growth inhibition of human SK-OV-3 cells assessed as cell growth at 0.1 uM incubated for 48 hrs by sulforhodamine B assay relative to control; conditions: read-out: Activity
[17] = test system: SN12C; assay: Growth inhibition of human SN12C cells assessed as cell growth at 0.1 uM incubated for 48 hrs by sulforhodamine B assay relative to control; conditions: read-out: Activity
[18] = test system: BT-549; assay: Growth inhibition of human BT-549 cells assessed as cell growth at 0.1 uM incubated for 48 hrs by sulforhodamine B assay relative to control; conditions: read-out: Activity
[19] = test system: RPMI-8226; assay: Growth inhibition of human RPMI-8226 cells assessed as cell growth at 1 uM incubated for 48 hrs by sulforhodamine B assay relative to control; conditions: read-out: Activity
[20] = test system: HCC 2998; assay: Growth inhibition of human HCC 2998 cells assessed as cell growth at 1 uM incubated for 48 hrs by sulforhodamine B assay relative to control; conditions: read-out: Activity; how it was run: as §1
[21] = test system: KM12; assay: Growth inhibition of human KM12 cells assessed as cell growth at 1 uM incubated for 48 hrs by sulforhodamine B assay relative to control; conditions: read-out: Activity
[22] = test system: LOX IMVI; assay: Growth inhibition of human LOX IMVI cells assessed as cell growth at 1 uM incubated for 48 hrs by sulforhodamine B assay relative to control; conditions: read-out: Activity
[23] = test system: SK-MEL-28; assay: Growth inhibition of human SK-MEL-28 cells assessed as cell growth at 1 uM incubated for 48 hrs by sulforhodamine B assay relative to control; conditions: read-out: Activity
[24] = test system: SK-MEL-5; assay: Growth inhibition of human SK-MEL-5 cells assessed as cell growth at 1 uM incubated for 48 hrs by sulforhodamine B assay relative to control; conditions: read-out: Activity
[25] = test system: Hs-578T; assay: Growth inhibition of human Hs-578T cells assessed as cell growth at 1 uM incubated for 48 hrs by sulforhodamine B assay relative to control; conditions: read-out: Activity
[26] = test system: HCC 2998; assay: Growth inhibition of human HCC 2998 cells assessed as cell growth at 100 uM incubated for 48 hrs by sulforhodamine B assay relative to control; conditions: read-out: Activity; how it was run: as §1
[27] = test system: SNB-75; assay: Growth inhibition of human SNB-75 cells assessed as cell growth at 100 uM incubated for 48 hrs by sulforhodamine B assay relative to control; conditions: read-out: Activity
[28] = test system: U-251; assay: Growth inhibition of human U-251 cells assessed as cell growth at 100 uM incubated for 48 hrs by sulforhodamine B assay relative to control; conditions: read-out: Activity
[29] = test system: OVCAR-8; assay: Growth inhibition of human OVCAR-8 cells assessed as cell growth at 100 uM incubated for 48 hrs by sulforhodamine B assay relative to control; conditions: read-out: Activity
[30] = test system: CCRF-CEM; assay: Growth inhibition of human CCRF-CEM cells incubated for 48 hrs by sulforhodamine B assay; how it was run: as §1
[31] = test system: SK-OV-3; assay: Growth inhibition of human SK-OV-3 cells incubated for 48 hrs by sulforhodamine B assay; conditions: for CC50: read-out: LC50 (the source's name)
How it was run: (§2)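 NCI DTP 60-line human tumour panel. Dose-response curves were run only for ligands active in the initial 10 µM screen. GI50 (concentration giving 50% of maximal inhibition of proliferation) and TGI (concentration giving total growth inhibition) were derived from these curves.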

[32] = test system: TK-10; assay: Growth inhibition of human TK-10 cells incubated for 48 hrs by sulforhodamine B assay; conditions: for CC50: read-out: LC50 (the source's name); how it was run: as §2
[33] = test system: MDA-MB-468; assay: Growth inhibition of human MDA-MB-468 cells incubated for 48 hrs by sulforhodamine B assay; conditions: for CC50: read-out: LC50 (the source's name)
How it was run: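 NCI60 panel at the NCI Developmental Therapeutics Program. Only compounds active in the 10 µM screen went to dose-response testing. GI50, the concentration giving 50% of maximal inhibition of proliferation, and TGI, the concentration giving total growth inhibition, were derived from the dose-response curves.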

[34] = test system: UACC-62; assay: Growth inhibition of human UACC-62 cells assessed as cell growth at 0.1 uM incubated for 48 hrs by sulforhodamine B assay relative to control; conditions: read-out: Activity
[35] = test system: PC-3; assay: Growth inhibition of human PC-3 cells assessed as cell growth at 0.1 uM incubated for 48 hrs by sulforhodamine B assay relative to control; conditions: read-out: Activity

Work on `CCc1ccccc1NC(=O)c1sc2nc3c(cc2c1N)C(=O)CCC3` yielded a growth at 0.01 µM [1] of 96%, a growth at 0.01 µM [2] of 104% and a growth at 0.01 µM [3] of 89%. For the same molecule, the growth at 0.01 µM [4] was 100%, the growth at 0.01 µM [5] was 100% and the growth at 0.01 µM [6] was 92%. It also gave a growth at 0.01 µM [7] of 89%, a growth at 0.01 µM [8] of 94% and a growth at 0.01 µM [9] of 94%. The growth at 0.01 µM [10] was 90%, the growth at 0.01 µM [11] was 91% and the growth at 0.1 µM [12] was 96%. The growth at 0.1 µM [13] was 96%, the growth at 0.1 µM [14] was 74% and the growth at 0.1 µM [15] was 104%. For the same molecule, the growth at 0.1 µM [16] was 103%, the growth at 0.1 µM [17] was 88% and the growth at 0.1 µM [18] was 101%. For the same molecule, the growth at 1 µM [19] was 41%, the growth at 1 µM [20] was 56% and the growth at 1 µM [21] was 21%. The growth at 1 µM [22] was 39%, the growth at 1 µM [23] was 49% and the growth at 1 µM [24] was 11%. For the same molecule, the growth at 1 µM [25] was 18%, the growth at 100 µM [26] was 3% and the growth at 100 µM [27] was -19%. It also gave a growth at 100 µM [28] of -15%, a growth at 100 µM [29] of 10% and a GI50 [30] of 0.328 µM. It also gave an LC50 [30] greater than 100 µM, a TGI [30] greater than 100 µM and a GI50 [31] of 0.537 µM. For the same molecule, the TGI [31] was 75.7 µM, the CC50 [31] was greater than 100 µM and the GI50 [32] was 23.2 µM. It also gave a TGI [32] greater than 100 µM, a CC50 [32] greater than 100 µM and a GI50 [33] of 0.209 µM. It also gave a TGI [33] of 44.7 µM and a CC50 [33] greater than 100 µM.

In the case of `Cc1ccc(NC(=O)c2sc3nc4c(cc3c2N)C(=O)CCC4)cc1C`, the growth at 0.01 µM [1] was 94%, the growth at 0.01 µM [2] was 114% and the growth at 0.01 µM [3] was 90%. For the same molecule, the growth at 0.01 µM [4] was 99%, the growth at 0.01 µM [5] was 98% and the growth at 0.01 µM [6] was 95%. It also gave a growth at 0.01 µM [7] of 96%, a growth at 0.01 µM [8] of 87% and a growth at 0.01 µM [9] of 94%. It also gave a growth at 0.01 µM [10] of 81%, a growth at 0.01 µM [11] of 95% and a growth at 0.1 µM [12] of 108%. The growth at 0.1 µM [13] was 93%, the growth at 0.1 µM [14] was 90% and the growth at 0.1 µM [15] was 90%. The growth at 0.1 µM [16] was 107%, the growth at 0.1 µM [17] was 96% and the growth at 0.1 µM [18] was 108%. For the same molecule, the growth at 1 µM [19] was 57%, the growth at 1 µM [20] was 57% and the growth at 1 µM [21] was 24%. For the same molecule, the growth at 1 µM [22] was 42%, the growth at 1 µM [23] was 51% and the growth at 1 µM [24] was 21%. It also gave a growth at 1 µM [25] of 16%, a growth at 100 µM [26] of 5% and a growth at 100 µM [27] of 10%. It also gave a growth at 100 µM [28] of -9%, a growth at 100 µM [29] of 11% and a GI50 [30] of 0.334 µM. It also gave an LC50 [30] greater than 100 µM, a TGI [30] of no less than 100 µM and a GI50 [31] of 0.534 µM. For the same molecule, the TGI [31] was greater than 100 µM, the CC50 [31] was greater than 100 µM and the TGI [32] was greater than 100 µM. It also gave a CC50 [32] greater than 100 µM, a GI50 [33] of 0.229 µM and a CC50 [33] greater than 100 µM.

Work on `CCc1cccc(C)c1NC(=O)c1sc2nc3c(cc2c1N)C(=O)CCC3` yielded a growth at 0.01 µM [1] of 97%, a growth at 0.01 µM [2] of 92% and a growth at 0.01 µM [3] of 96%. It also gave a growth at 0.01 µM [4] of 99%, a growth at 0.01 µM [5] of 96% and a growth at 0.01 µM [6] of 92%. It also gave a growth at 0.01 µM [7] of 89%, a growth at 0.01 µM [8] of 84% and a growth at 0.01 µM [9] of 97%. It also gave a growth at 0.01 µM [10] of 86%, a growth at 0.01 µM [11] of 91% and a growth at 0.1 µM [12] of 101%. The growth at 0.1 µM [13] was 100%, the growth at 0.1 µM [14] was 92% and the growth at 0.1 µM [34] was 88%. For the same molecule, the growth at 0.1 µM [17] was 92%, the growth at 0.1 µM [35] was 87% and the growth at 1 µM [19] was 44%. For the same molecule, the growth at 1 µM [20] was 55%, the growth at 1 µM [21] was 24% and the growth at 1 µM [22] was 43%. It also gave a growth at 1 µM [23] of 48%, a growth at 1 µM [24] of 6% and a growth at 1 µM [25] of 20%. The growth at 100 µM [26] was 10%, the growth at 100 µM [27] was 29% and the growth at 100 µM [28] was 4%. The growth at 100 µM [29] was -2%, the GI50 [30] was 0.346 µM and the LC50 [30] was greater than 100 µM. The TGI [30] was no less than 100 µM, the GI50 [33] was 0.261 µM and the TGI [33] was 60.6 µM. It also gave a CC50 [33] greater than 100 µM.
